Consider 25 compounds from ChEMBL document CHEMBL4316597, “Design, Synthesis, and Biological Evaluation of Itaconic Acid Derivatives as Potential Anti-Influenza Agents” (J Med Chem, 2019).

Calls of active or inactive are those of the source. The calls are words filed in the database; no cut-off is given here.

The test system of data set [1] is Influenza A virus. The data set is described as follows: Antiviral activity against Influenza A virus (A/WSN/33) infected in MDCK cells assessed as reduction in virus-induced cytopathic effect after 72 hrs by crystal violet-staining based assay. Type of data set: functional, organism-based. The settings on record: A/WSN/1933(H1N1). In a few lines: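 Cells seeded at 2 × 10^4/well in E10 (DMEM, 10% FBS), 16–24 h at 37 °C/5% CO2, washed with DPBS, then infected at nine-fold TCID50 with or without serial compound concentrations. Influenza is run in MDCK and enterovirus/rhinovirus in RD. Incubated 72 h, fixed in 4% paraformaldehyde, stained with 0.1% crystal violet, and read for cell density. EC50 = 50% CPE inhibition by Reed–Muench; mean ± S.D. of at least three runs.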

Data set [2] can be described thus: Selectivity ratio of CC50 for MDCK cells to EC50 for Influenza A virus (A/WSN/33). In kind it is toxicity. The settings on record: dog, read-out: Ratio CC50/EC50. The method in brief:
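SI is calculated as CC50 (MDCK, 72 h MTT) divided by EC50 (72 h crystal-violet CPE assay in MDCK).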

A short description of data set [3]: Cytotoxicity against MDCK cells assessed as cell death after 72 hrs by MTT assay. In kind it is cell-based, Canis lupus familiaris. The note with it: dog. In a few lines:
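MDCK or RD cells at 2 × 10^4/well in E10, overnight at 37 °C/5% CO2, DPBS wash, then exposed to graded compound concentrations for 72 h. MTT added for 3 h, formazan dissolved in DMSO, absorbance read at 570 nm. CC50 (50% cell death) by Reed–Muench.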

Data set [4] concerns Influenza A virus. Kind of data set: Inhibition of viral protein sub-cellular distribution in Influenza A virus (A/WSN/33) infected in MDCK cells assessed as reduction in PA protein distribution to cytoplasm at 10 nM measured after 9 hrs post infection by IF-staining based microscopy. In kind it is functional, organism-based. The note with it: A/WSN/1933(H1N1). The method in brief: (§1)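 MDCK cells grown on coverslips (2 × 10^5/well, 16 h), infected at MOI 0.1 for 1 h, washed, then kept in E0 with test compound (1 or 10 μM) or LMB 10 nM; DMSO 0.05% as mock. Fixed at 9 h pi in 4% paraformaldehyde and immunostained for M1, NP, NS2 or PA (1:50), with Hoechst nuclear stain. Viewed by confocal microscopy at 63×. NP nuclear/cytoplasmic intensity ratio quantified; three independent experiments.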

Data set [5] relates to Influenza A virus. Kind of data set: Antiviral activity against Influenza A virus (A/WSN/33) infected in MDCK cells assessed as reduction in NS2 protein distribution to cytoplasm at 10 nM measured after 9 hrs post infection by IF-staining based microscopy. In kind it is functional, organism-based. The settings on record: A/WSN/1933(H1N1). The method in brief: as §1
Data set [6] concerns Influenza A virus. Kind of data set: Antiviral activity against Influenza A virus (A/WSN/33) infected in MDCK cells assessed as reduction in M1 protein distribution to cytoplasm at 10 nM measured after 9 hrs post infection by IF-staining based microscopy. In kind it is functional, organism-based. The settings on record: A/WSN/1933(H1N1). The method in brief:
as §1

The subject of data set [7] is Influenza A virus. The data set is described as follows: Inhibition of viral protein sub-cellular distribution in Influenza A virus (A/WSN/33) infected in MDCK cells assessed as reduction in M1 protein distribution to cytoplasm at 10 nM measured after 9 hrs post infection by IF-staining based microscopy. Type of data set: functional, organism-based. The settings on record: A/WSN/1933(H1N1). In a few lines: as §1

Data set [8] concerns Influenza A virus. Kind of data set: Antiviral activity against Influenza A virus (A/WSN/33) infected in MDCK cells assessed as reduction in PA protein distribution to cytoplasm at 10 nM measured after 9 hrs post infection by IF-staining based microscopy. In kind it is functional, organism-based. The note with it: A/WSN/1933(H1N1). The method in brief:
as §1

Data set [9] concerns Influenza A virus. The data set is described as follows: Antiviral activity against Influenza A virus (A/WSN/33) infected in MDCK cells assessed as reduction in NP protein distribution to cytoplasm at 10 nM measured after 9 hrs post infection by IF-staining based microscopy. In kind it is functional, organism-based. The settings on record: A/WSN/1933(H1N1). In a few lines: as §1

A further data set has as its system MDCK. The data set is described as follows: Inhibition of CRM1 in MDCK cells infected with Influenza A virus (A/WSN/33) assessed as reduction in CRM1-mediated viral protein nuclear export by measuring reduction in NP protein distribution to cytoplasm at 10 nM measured after 9 hrs post infection by IF-staining based microscopy. The settings on record: Canis lupus familiaris. In kind it is cell-based. The method in brief:
as §1

The subject of data set [10] is Influenza A virus. Kind of data set: Inhibition of viral protein sub-cellular distribution in Influenza A virus (A/WSN/33) infected in MDCK cells assessed as reduction in NS2 protein distribution to cytoplasm at 10 nM measured after 9 hrs post infection by IF-staining based microscopy. In kind it is functional, organism-based. The note with it: A/WSN/1933(H1N1). The method in brief: as §1

In general, EC50 refers to the concentration needed to bring the measured effect to its halfway point. The term CC50 denotes the concentration that lowers cell viability or growth by half. Consider `C=C(CC(=O)Nc1cc(Cl)ccc1F)C(=O)Nc1cc(Cl)ccc1F`, for which the EC50 in the data set on Influenza A virus [1] was found to be 0.18 µM. In addition, in data set [2], the selectivity ratio came out at 111. The half-maximal cytotoxic concentration (CC50) at 72 h in data set [3] came out at 19.9 µM.
`C=C(CC(=O)Nc1cc(F)ccc1C(F)(F)F)C(=O)O`: the EC50 in the data set with Influenza A virus [1] is more than 50 µM. Further, the CC50 at 72 h in [3] is more than 110 µM.
With `C=C(CC(=O)NCc1cc(F)ccc1F)C(=O)NCc1cc(F)ccc1F`, the half-maximal effective concentration (EC50) with Influenza A virus [1] was more than 50 µM. The half-maximal cytotoxic concentration (CC50) at 72 h in [3] is more than 110 µM.
The like results for `C=C(CC(=O)Nc1ccc(F)cc1C(F)(F)F)C(=O)Nc1ccc(F)cc1C(F)(F)F` were, in that order, more than 50 µM and more than 110 µM.
The like results for `C=C(CC(=O)Nc1ccc(F)cc1F)C(=O)O` were, in that order, more than 50 µM and more than 110 µM.
`C=C(CC(=O)Nc1ccc(OC)cc1F)C(=O)Nc1ccc(OC)cc1F`: the EC50 in the data set on Influenza A virus [1] worked out at 31 µM. Moreover, in data set [2], the selectivity ratio was more than 3. In addition, the 50% cytotoxic concentration (CC50) at 72 h in data set [3] was more than 110 µM.
On to `C=C(CC(=O)NCc1ccc(F)cc1F)C(=O)NCc1ccc(F)cc1F`, for which the EC50 in the data set on Influenza A virus [1] was more than 50 µM. For the same compound, the CC50 at 72 h in data set [3] was more than 110 µM.
Consider `CCC(=C/[C@H](C)C/C=C/C(C)=C/[C@@H](C)C(=O)[C@@H](C)[C@H](O)[C@@H](C)C/C(C)=C/C(=O)O)/C=C/[C@@H]1OC(=O)C=C[C@@H]1C` [LEPTOMYCIN B], for which the EC50 in the data set on Influenza A virus [1] was determined as 0.18 µM. In [2], the selectivity ratio was more than 4. Moreover, the inhibition entry with Influenza A virus [4], in the data set on Influenza A virus [7] and in the data set with Influenza A virus [10] was “inactive” each time. The CC50 at 72 h in data set [3] is more than 0.88 µM. In addition, the outcome in the data set with Influenza A virus [5], in the data set on Influenza A virus [6] and in the data set with Influenza A virus [8] was inactive. In the data set with Influenza A virus [9], the result was Active. The inhibition entry in the data set on MDCK is “Active”.
For the compound `C=C(CC(=O)Nc1cccc(C(F)(F)F)c1)C(=O)O`, the EC50 in the data set on Influenza A virus [1] was more than 50 µM. Besides, the CC50 at 72 h in [3] was more than 110 µM.
`C=C(CC(=O)Nc1ccccc1C(F)(F)F)C(=O)Nc1ccccc1C(F)(F)F`: the 50% effective concentration (EC50) in the data set on Influenza A virus [1] was more than 50 µM. For the same compound, in data set [3], the cytotoxic concentration (CC50) at 72 h was more than 110 µM.
The like results for `C=C(CC(=O)Nc1cc(F)ccc1F)C(=O)O` were, in that order, more than 50 µM and more than 110 µM.
As to `C=C(CC(=O)Nc1ccc(Br)cc1F)C(=O)Nc1ccc(Br)cc1F`, the EC50 in the data set with Influenza A virus [1] is 0.99 µM. In addition, the selectivity ratio in [2] is more than 111. Also, in [3], the CC50 at 72 h was more than 110 µM.
In the case of `C=C(CC(=O)Nc1ccccc1C(F)(F)F)C(=O)O`, in the data set with Influenza A virus [1], the EC50 was more than 50 µM. Further, the CC50 at 72 h in data set [3] is more than 110 µM.
Regarding `C=C(CC(=O)Nc1cc(F)ccc1F)C(=O)Nc1cc(F)ccc1F`, in the data set on Influenza A virus [1], the EC50 stood at 1.26 µM. For the same compound, the selectivity ratio in [2] came out at 26. Further, the CC50 at 72 h in [3] came to 32.8 µM.
On to `C=C(CC(=O)Nc1ccc(C(F)(F)F)cc1F)C(=O)O`, for which the 50% effective concentration (EC50) in the data set with Influenza A virus [1] was more than 50 µM. Moreover, the CC50 at 72 h in data set [3] was more than 110 µM.
`C=C(CC(=O)Nc1cc(C(F)(F)F)ccc1F)C(=O)Nc1cc(C(F)(F)F)ccc1F`: in the data set on Influenza A virus [1], the concentration for a half-maximal effect (EC50) amounted to 0.11 µM. For the same compound, the selectivity ratio in data set [2] turned out to be 136. For the same compound, the half-maximal cytotoxic concentration (CC50) at 72 h in data set [3] is 15 µM.
The like results for `C=C(CC(=O)Nc1cc(OC)ccc1F)C(=O)Nc1cc(OC)ccc1F` were, in that order, 0.48 µM, more than 229 and more than 110 µM.
The like results for `C=C(CC(=O)Nc1ccc(Cl)cc1F)C(=O)Nc1ccc(Cl)cc1F` were, in that order, 0.67 µM, more than 164 and more than 110 µM.
The like results for `C=C(CC(=O)Nc1ccc(F)cc1Br)C(=O)Nc1ccc(F)cc1Br` were, in that order, 2.59 µM, more than 42 and more than 110 µM.
As to `O=C(/C=C\n1cnc(-c2cc(C(F)(F)F)cc(C(F)(F)F)c2)n1)NNc1ccccn1` [VERDINEXOR], the concentration for a half-maximal effect (EC50) in the data set with Influenza A virus [1] turned out to be 3.28 µM. For the same compound, in data set [2], the selectivity ratio worked out at 9.69. Also, the CC50 at 72 h in data set [3] was 31.8 µM.
For the compound `C=C(CC(=O)Nc1cc(Cl)ccc1F)C(=O)O`, in the data set on Influenza A virus [1], the 50% effective concentration (EC50) is more than 50 µM. Further, in data set [3], the half-maximal cytotoxic concentration (CC50) at 72 h is more than 110 µM.
For `C=C(CC(=O)Nc1ccc(Br)cc1Br)C(=O)Nc1ccc(Br)cc1Br`, the concentration for a half-maximal effect (EC50) with Influenza A virus [1] is 41.6 µM. Further, in data set [2], the selectivity ratio is more than 2. In data set [3], the CC50 at 72 h is more than 110 µM.
Turning to `C=C(CC(=O)Nc1ccc(Cl)cc1F)C(=O)O`, the concentration for a half-maximal effect (EC50) in the data set with Influenza A virus [1] was more than 50 µM. The CC50 at 72 h in [3] is more than 110 µM.
The like results for `C=C(CC(=O)Nc1cc(C(F)(F)F)ccc1F)C(=O)O` were, in that order, more than 50 µM and more than 110 µM.
The like results for `C=C(CC(=O)Nc1ccc(F)cc1C(F)(F)F)C(=O)O` were, in that order, more than 50 µM and more than 110 µM.
